Data as given in article PMC3753066 (Nature methods, 2013).
≈ marks a conversion by molar mass, not a printed value. Starred links: 1 amine or outer side, 2 acyl side, 3 side chain; linkers in the order of their positions; H or OH if unused. Non-standard residues stand in square brackets, D forms with d. Residues, ends and D or L forms follow the SMILES beside them. X1 = CCCCCCCC[C@@H](C(=O)[*:2])N(C)[*:1]; Gly(octyl) = CCCCCCCC[C@H](N)C(=O)O; NMeL = CN[C@@H](CC(C)C)C(=O)O

Assays:
[1] = Water solubility of the peptides; assay type: physicochemical
MsbA = MsbA (Escherichia coli, UniProt P60752); experiment: MsbA ATPase activity and stability in BPs or detergent; assay type: biochemical, E. coli; settings: for ATPase activity of MsbA solubilized in the reagent: measured in triplicate at 37 °C, 20 mM Tris pH 7.5, 20 mM NaCl, 0.2–0.5 mg/mL
Outline: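 E. coli MsbA purified in UDM, then mixed with peptide at 50:1–100:1 molar ratio (peptide:protein). Detergent was removed by dialysis (6 kDa cutoff, 4 °C, 1–2 days, TLC-monitored) and the supernatant kept after 300,000 × g, 2 h, 4 °C. Comparison preparations were in UDM, LMNG, Amphipol A8-35 (5:1 w/w) or MSP1D1/DMPC nanodiscs. Samples (0.2–0.5 mg/mL) were held at RT up to 40 days, with linked-enzyme ATPase read-out, means ± standard error.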

Sequence of MsbA (P60752 whole entry): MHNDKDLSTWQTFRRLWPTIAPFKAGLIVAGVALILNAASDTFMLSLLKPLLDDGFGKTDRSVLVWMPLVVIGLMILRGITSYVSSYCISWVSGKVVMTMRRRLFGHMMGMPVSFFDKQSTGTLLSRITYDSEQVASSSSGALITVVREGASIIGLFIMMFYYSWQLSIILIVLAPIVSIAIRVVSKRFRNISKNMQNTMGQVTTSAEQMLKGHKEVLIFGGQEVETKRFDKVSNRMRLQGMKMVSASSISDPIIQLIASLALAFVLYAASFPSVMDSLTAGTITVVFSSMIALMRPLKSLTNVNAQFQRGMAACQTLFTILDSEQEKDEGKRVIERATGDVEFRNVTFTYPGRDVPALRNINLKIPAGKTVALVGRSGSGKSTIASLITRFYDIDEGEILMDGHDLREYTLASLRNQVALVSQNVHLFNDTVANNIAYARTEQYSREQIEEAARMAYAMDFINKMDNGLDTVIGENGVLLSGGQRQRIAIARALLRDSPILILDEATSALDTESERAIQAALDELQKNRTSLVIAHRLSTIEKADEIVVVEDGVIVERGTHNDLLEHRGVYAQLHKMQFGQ

loss of MsbA ATPase activity (MsbA; within the first day of incubation at RT, accompanied by protein precipitation) | SMILES | solubility [1] [µM] | change of MsbA ATPase activity on incubation (MsbA; 40 days of incubation at RT) | ATPase activity of MsbA solubilized in the reagent (MsbA)
– | CCCCCCCC[C@H](NC(C)=O)C(=O)N[C@@H](CO)C(=O)N[C@@H](CC(C)C)C(=O)N[C@@H](CO)C(=O)N(C)[C@@H](CC(C)C)C(=O)N[C@@H](CC(=O)O)C(=O)N[C@@H](CCCCCCCC)C(=O)N[C@@H](CC(=O)O)C(N)=O [BP-1] (Ac-[Gly(octyl)]SLS[NMeL]D[Gly(octyl)]D-NH2) | ~3000 (≈ 3130 µg/mL) | little change | ~ 4 μmol/min/mg
– | CCCCCCCC[C@H](NC(C)=O)C(=O)N[C@@H](CO)C(=O)N(C)[C@@H](CC(C)C)C(=O)N[C@@H](CO)C(=O)N(C)[C@@H](CC(C)C)C(=O)N[C@@H](CC(=O)O)C(=O)N[C@@H](CCCCCCCC)C(=O)N[C@@H](CC(=O)O)C(N)=O [BP-2] (Ac-[Gly(octyl)]S[NMeL]S[NMeL]D[Gly(octyl)]D-NH2) | ~3000 (≈ 3170 µg/mL) | – | –
~ 80% | CCCCCCCCCCCO[C@@H]1O[C@H](CO)[C@@H](O[C@H]2O[C@H](CO)[C@@H](O)[C@H](O)[C@H]2O)[C@H](O)[C@H]1O [UDM, β-D-undecylmaltoside, reference compound] | – | – | 2.2 µmol/min/mg
– | CCCCCCCC[C@H](NC(C)=O)C(=O)N[C@@H](CO)C(=O)N(C)[C@@H](CC(C)C)C(=O)N[C@@H](CO)C(=O)N(C)[C@@H](CC(C)C)C(=O)N[C@@H](CC(=O)O)C(=O)N(C)[C@@H](CCCCCCCC)C(=O)N[C@@H](CC(=O)O)C(N)=O [BP-3] (Ac-[Gly(octyl)]S[NMeL]S[NMeL]D[X1]D-NH2) | ~1000 (≈ 1070 µg/mL) | – | –
